Data reported in ChEMBL document CHEMBL3627639, “Structure-activity relationships of amide-phosphonate derivatives as inhibitors of the human soluble epoxide hydrolase” (Bioorg Med Chem, 2015).
Converted amounts (≈) assume the structure as drawn.

Molecular target: T1, Bifunctional epoxide hydrolase 2 (Homo sapiens, UniProt P34913)
T1 sequence (P34913 whole entry): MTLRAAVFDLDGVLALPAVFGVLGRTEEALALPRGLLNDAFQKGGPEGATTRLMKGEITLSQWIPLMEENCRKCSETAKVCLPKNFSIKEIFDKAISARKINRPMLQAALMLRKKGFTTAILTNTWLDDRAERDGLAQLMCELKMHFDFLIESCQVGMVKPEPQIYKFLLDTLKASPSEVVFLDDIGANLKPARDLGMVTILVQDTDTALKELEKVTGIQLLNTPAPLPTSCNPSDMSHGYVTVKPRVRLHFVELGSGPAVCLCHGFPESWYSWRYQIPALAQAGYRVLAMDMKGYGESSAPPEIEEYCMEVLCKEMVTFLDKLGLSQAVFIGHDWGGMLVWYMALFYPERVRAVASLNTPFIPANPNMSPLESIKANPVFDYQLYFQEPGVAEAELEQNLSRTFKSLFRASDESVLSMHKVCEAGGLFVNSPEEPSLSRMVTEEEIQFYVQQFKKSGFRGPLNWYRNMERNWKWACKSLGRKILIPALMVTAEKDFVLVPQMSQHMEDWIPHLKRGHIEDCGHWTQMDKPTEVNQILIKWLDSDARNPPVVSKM
Test: Inhibition of recombinant human sEH expressed in baculovirus infected insect Sf9 cells using CMNPC as substrate assessed as 6-methoxy-2-naphthadehyde level after 10 mins by fluorescence assay
Outline: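 Recombinant human sEH (6xHis-tagged, expressed in Sf9 cells, tag removed with TEV protease, purified by metal affinity then anion exchange; 1 nM) preincubated with compound in DMSO for 10 min in 25 mM Bis–Tris/HCl pH 7.0 at 30 °C. CMNPC substrate added (5 µM). 6-Methoxy-2-naphthaldehyde read at ex 330/em 465 nm over 10 min. IC50 by regression of ≥5 points; mean of three runs.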

| IC50 | Structure (SMILES) |
| --- | --- |
| 3 nM | CCOP(=O)(OCC)C(Nc1ccc(CNC(=O)C2CCc3ccccc3C2)cc1)C(C)(C)C (stereo not given) |
| 6.7 nM | CC(C)OP(=O)(OC(C)C)C(Nc1ccc(CNC(=O)C23CC4CC(CC(C4)C2)C3)cc1)C(C)(C)C (stereo not given) |
| 186 nM | CCOP(=O)(OCC)C(Nc1ccc(CNC(=O)C23CC4CC(CC(C4)C2)C3)cc1)c1ccc2ccccc2c1 (stereo not given) |
| 2.6 nM | CC(C)(C)C(Nc1ccc(CNC(=O)NC23CC4CC(CC(C4)C2)C3)cc1)P(=O)(OCc1ccccc1)OCc1ccccc1 (stereo not given) |
| 108 nM | CCOP(=O)(OCC)C(Nc1ccc(CNC(=O)C23CC4CC(CC(C4)C2)C3)cc1)c1ccc(C#N)cc1 (stereo not given) |
| 45 nM | CCOP(=O)(OCC)C(Nc1ccc(CNC(=O)C23CC4CC(CC(C4)C2)C3)cc1)c1ccccc1 (stereo not given) |
| 3.4 nM | CCOP(=O)(OCC)C(Nc1ccc(CNC(=O)Cc2ccc3ccccc3c2)cc1)C(C)(C)C (stereo not given) |
| 230 nM | CCOP(=O)(OCC)C(Nc1ccc(CNC(=O)C23CC4CC(CC(C4)C2)C3)cc1)c1ccc(C(=O)OC)cc1 (stereo not given) |
| 37 nM | CCOP(=O)(OCC)C(Nc1ccc(NC(=O)C23CC4CC(CC(C4)C2)C3)cc1)C(C)(C)C (stereo not given) |
| 130 nM | CCOP(=O)(OCC)C(Nc1ccc(CNC(=O)C23CC4CC(CC(C4)C2)C3)cc1)c1ccc(C)cc1 (stereo not given) |
| 1.7 nM | CC(C)OP(=O)(OC(C)C)C(Nc1ccc(CNC(=O)NC23CC4CC(CC(C4)C2)C3)cc1)C(C)(C)C (stereo not given) |
| 21 nM | CCOP(=O)(OCC)C(Nc1ccc(CNC(=O)C23CC4CC(CC(C4)C2)C3)cc1)C1CC1 (stereo not given) |
| 0.96 nM | CCOP(=O)(OCC)C(Nc1ccc(CNC(=O)NC23CC4CC(CC(C4)C2)C3)cc1)C(C)(C)C (stereo not given) |
| 30 nM | CC(C)(C)C(Nc1ccc(CNC(=O)C23CC4CC(CC(C4)C2)C3)cc1)P(=O)(OCC(F)(F)F)OCC(F)(F)F (stereo not given) |
| 16 nM | CC(C)COP(=O)(OCC(C)C)C(Nc1ccc(CNC(=O)C23CC4CC(CC(C4)C2)C3)cc1)C(C)(C)C (stereo not given) |
| 3 nM | CCCCOP(=O)(OCCCC)C(Nc1ccc(CNC(=O)NC23CC4CC(CC(C4)C2)C3)cc1)C(C)(C)C (stereo not given) |
| 8.2 nM | CCOP(=O)(OCC)C(Nc1ccc(CCNC(=O)C23CC4CC(CC(C4)C2)C3)cc1)C(C)(C)C (stereo not given) |
| 17 nM | CCOP(=O)(OCC)C(Nc1ccc(CNC(=O)c2ccc3cc(O)ccc3c2)cc1)C(C)(C)C (stereo not given) |

| IC50 | Structure (SMILES) |
| --- | --- |
| 26 nM | CCCCOP(=O)(OCCCC)C(Nc1ccc(CNC(=O)C23CC4CC(CC(C4)C2)C3)cc1)C(C)(C)C (stereo not given) |
| 23 nM | CCOP(=O)(OCC)C(Nc1ccc(CNC(=O)C2CCCCC2)cc1)C(C)(C)C (stereo not given) |
| 3.8 nM | CC(C)(C)C(Nc1ccc(CNC(=O)NC23CC4CC(CC(C4)C2)C3)cc1)P(=O)(OCC(F)(F)F)OCC(F)(F)F (stereo not given) |
| 43 nM | CCOP(=O)(OCC)C(Nc1ccc(CCC(=O)NC23CC4CC(CC(C4)C2)C3)cc1)C(C)(C)C (stereo not given) |
| 5.1 nM | CCOP(=O)(OCC)C(Nc1ccc(CNC(=O)C23CC4CC(CC(C4)C2)C3)cc1)C(C)(C)C (stereo not given) |
| 185 nM | CCOP(=O)(OCC)C(Nc1ccc(CNC(=O)C23CC4CC(CC(C4)C2)C3)cc1)c1ccncc1 (stereo not given) |
| 58 nM | CCCC(Nc1ccc(CNC(=O)C23CC4CC(CC(C4)C2)C3)cc1)P(=O)(OCC)OCC (stereo not given) |
| 1.9 nM | CCOP(=O)(OCC)C(Nc1ccc(CNC(=O)CC23CC4CC(CC(C4)C2)C3)cc1)C(C)(C)C (stereo not given) |
| 41 nM | CCOP(=O)(OCC)C(CC(C)(C)C)Nc1ccc(CNC(=O)C23CC4CC(CC(C4)C2)C3)cc1 (stereo not given) |
| 120 nM | CCOP(=O)(OCC)C(Nc1ccc(CNC(=O)C23CC4CC(CC(C4)C2)C3)cc1)c1ccc(F)cc1 (stereo not given) |
| 192 nM | CCOP(=O)(OCC)C(Nc1ccc(CNC(=O)C23CC4CC(CC(C4)C2)C3)cc1)c1ccc(C(C)(C)C)cc1 (stereo not given) |
| > 1000 nM | CCOP(=O)(OCC)C(Nc1ccc(COC(=O)C23CC4CC(CC(C4)C2)C3)cc1)C(C)(C)C (stereo not given) |
| 1.8 nM | CC(C)COP(=O)(OCC(C)C)C(Nc1ccc(CNC(=O)NC23CC4CC(CC(C4)C2)C3)cc1)C(C)(C)C (stereo not given) |
| 24 nM | CCOP(=O)(OCC)C(Nc1ccc(CNC(=O)c2ccc(OC(F)(F)F)cc2)cc1)C(C)(C)C (stereo not given) |
| 46 nM | CCOP(=O)(OCC)C(Nc1ccc(CNC(=O)C23CC4CC(CC(C4)C2)C3)cc1)C1CCCCC1 (stereo not given) |
| 69 nM | CCOP(=O)(OCC)C(Nc1ccc(CNC(=O)C23CC4CC(CC(C4)C2)C3)cc1)C(=O)c1ccccc1 (stereo not given) |
| 199 nM | CCOP(=O)(OCC)C(Nc1ccc(CNC(=O)C23CC4CC(CC(C4)C2)C3)cc1)c1ccc(OC)cc1 (stereo not given) |
| 42 nM | CC(C)(C)C(Nc1ccc(CNC(=O)C23CC4CC(CC(C4)C2)C3)cc1)P(=O)(OCc1ccccc1)OCc1ccccc1 (stereo not given) |

Test system: not listed separately
Test: Aqueous solubility of the compound in sodium phosphate buffer at pH 7.4 at 25 +/- 1.5 degC by light scattering method
Type: physicochemical
Outline: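 Compound stock in DMSO added at varied concentrations to 0.1 M sodium phosphate pH 7.4, final DMSO:buffer 5:95 (v/v). Turbidity read as OD at 650 nm at 25 ± 1.5 °C. Signal-to-noise ≥2 counted as insoluble. Mean of three separate measurements.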

| solubility kinetic | Structure (SMILES) |
| --- | --- |
| 78 µM (≈ 38.7 µg/mL) | CCOP(=O)(OCC)C(Nc1ccc(CNC(=O)Cc2ccc3ccccc3c2)cc1)C(C)(C)C (stereo not given) |
| 78 µM (≈ 39.4 µg/mL) | CCOP(=O)(OCC)C(Nc1ccc(CNC(=O)NC23CC4CC(CC(C4)C2)C3)cc1)C(C)(C)C (stereo not given) |
| 125 µM (≈ 61.3 µg/mL) | CCOP(=O)(OCC)C(Nc1ccc(CNC(=O)C23CC4CC(CC(C4)C2)C3)cc1)C(C)(C)C (stereo not given) |
| 62 µM (≈ 31.3 µg/mL) | CCOP(=O)(OCC)C(Nc1ccc(CNC(=O)CC23CC4CC(CC(C4)C2)C3)cc1)C(C)(C)C (stereo not given) |
